Results reported in ChEMBL document CHEMBL4219251, “Synthesis and biological evaluation of 2,4-disubstituted phthalazinones as Aurora kinase inhibitors” (Bioorg Med Chem, 2018).
Activity calls are given as the source filed them. The rule behind the calls is not given here.

Assays:
HepG2 = experiment: Antiproliferative activity against human HepG2 cells after 72 hrs by MTT assay; type: functional, cell-based
Method in brief: (§1)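 Cells kept in RPMI-1640 with 10% FBS at 37 °C, 5% CO2. Seeded at 5×10^3 cells/well and grown 24 h, then exposed 72 h at 37 °C to five concentrations (0.01, 0.1, 1, 10, 100 μM) in medium. MTT added for 4 h, formazan dissolved in DMSO, absorbance read at 490 nm. IC50 taken from a log plot of percent of control vs concentration; means ± SD of triplicate experiments.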

HeLa [1] = experiment: Antiproliferative activity against human HeLa cells after 72 hrs by MTT assay; type: functional, cell-based; method in brief: as §1
LoVo = experiment: Antiproliferative activity against human LoVo cells after 72 hrs by MTT assay; type: functional, cell-based; method in brief: as §1
A549 = experiment: Antiproliferative activity against human A549 cells after 72 hrs by MTT assay; type: functional, cell-based; method in brief: as §1
HCT-116 = experiment: Antiproliferative activity against human HCT116 cells after 72 hrs by MTT assay; type: functional, cell-based; method in brief: as §1
Aurora kinase A = target: T1, Aurora kinase A (Homo sapiens, UniProt O14965); experiment: Inhibition of Aurora A (unknown origin) using kemptide as substrate after 30 mins by kinase-Glo luminescence method
T1 sequence (O14965 whole entry): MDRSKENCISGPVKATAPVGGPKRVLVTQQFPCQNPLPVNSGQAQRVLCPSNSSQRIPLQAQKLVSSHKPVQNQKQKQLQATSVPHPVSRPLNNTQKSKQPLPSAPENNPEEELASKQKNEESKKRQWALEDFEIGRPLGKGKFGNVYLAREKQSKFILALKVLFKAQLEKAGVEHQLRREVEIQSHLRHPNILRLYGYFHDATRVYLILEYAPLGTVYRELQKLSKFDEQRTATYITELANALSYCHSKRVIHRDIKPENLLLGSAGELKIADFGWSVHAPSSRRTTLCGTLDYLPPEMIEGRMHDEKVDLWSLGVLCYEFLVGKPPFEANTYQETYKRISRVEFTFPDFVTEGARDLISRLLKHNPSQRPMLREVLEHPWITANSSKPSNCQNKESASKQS
Method in brief: (§2)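 Luminescent kinase assay. Reaction buffer: 40 mM Tris pH 7.4, 10 mM MgCl2, 1 mM DTT, 0.1 mg/ml BSA, 10 μM ATP, 0.2 μg/ml kinase, 100 μM Kemptide. Compounds tested at 0.1, 1, 10, 100 and 1000 nM (diluted in PBS). Reactions ran 30 min at 37 °C, signal read by Kinase-Glo luminescence, IC50 fitted from the curves.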

HeLa [2] = experiment: Cell cycle arrest in human HeLa cells assessed as accumulation at G2/M phase at 2 uM after 24 hrs by propidium iodide staining based FACS analysis (reference value: 9.63%); type: functional
Method in brief: (§3)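 HeLa cells exposed 24 h to 0, 0.5, 2.0 or 5.0 μM. (1–5)×10^5 cells harvested, washed twice in PBS, fixed overnight or longer in 75% ice-cold ethanol, then washed three times in PBS. DNA stained 15 min in darkness with 1% Triton X-100, 0.01% RNase, 0.05% PI. Phase distribution measured by flow cytometry.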

HeLa [3] = experiment: Cell cycle arrest in human HeLa cells assessed as accumulation at G1 phase at 5 uM after 24 hrs by propidium iodide staining based FACS analysis (reference value: 65.66%); type: functional
HeLa [4] = experiment: Cell cycle arrest in human HeLa cells assessed as accumulation at S phase at 0.5 uM after 24 hrs by propidium iodide staining based FACS analysis (reference value: 24.72%); type: functional; method in brief: as §3
HeLa [5] = experiment: Cell cycle arrest in human HeLa cells assessed as accumulation at S phase at 2 uM after 24 hrs by propidium iodide staining based FACS analysis (reference value: 24.72%); type: functional; method in brief: as §3
Aurora kinase B [6] = target: T2, Aurora kinase B (Homo sapiens, UniProt Q96GD4); experiment: Inhibition of Aurora B phosphorylation at Thr232 residue in human HeLa cells at 5 uM after 6 hrs by Western blot method; type: cell-based
T2 sequence (Q96GD4 whole entry): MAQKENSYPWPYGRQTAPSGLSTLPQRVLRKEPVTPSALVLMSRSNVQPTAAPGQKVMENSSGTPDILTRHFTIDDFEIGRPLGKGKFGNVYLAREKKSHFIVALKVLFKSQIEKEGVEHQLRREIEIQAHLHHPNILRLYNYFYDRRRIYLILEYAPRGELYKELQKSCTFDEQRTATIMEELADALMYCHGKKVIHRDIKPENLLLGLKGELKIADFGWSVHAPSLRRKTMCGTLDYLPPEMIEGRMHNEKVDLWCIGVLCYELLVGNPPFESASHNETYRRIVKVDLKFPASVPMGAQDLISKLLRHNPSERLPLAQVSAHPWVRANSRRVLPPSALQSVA
Method in brief: (§4)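 HeLa cells treated 6 h at 0, 0.5, 2.5 or 5.0 μM. Lysates (20–30 μg) resolved on 12% SDS-PAGE and blotted to PVDF. Probed overnight at 4 °C with antibodies to phospho-AurA Thr288, phospho-AurB Thr232 and total AurA/AurB. β-actin used as loading control. Values are mean ± SD versus control.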

HeLa [7] = experiment: Cell cycle arrest in human HeLa cells assessed as accumulation at G2/M phase after 24 hrs by propidium iodide staining based FACS analysis; type: functional; method in brief: as §3
Aurora kinase B [8] = target: T2, Aurora kinase B; experiment: Inhibition of Aurora B phosphorylation at Thr232 residue in human HeLa cells after 6 hrs by Western blot method; type: cell-based; method in brief: as §4
HeLa [9] = experiment: Downregulation of Cdc2 protein level in human HeLa cells after 24 hrs by Western blot method; type: functional, cell-based
Method in brief: (§5)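 HeLa cells treated 24 h at 0, 0.5, 2.0 or 5.0 μM, or with VX-680 at 5.0 μM. Lysed in Tris-HCl pH 7.5/NP-40/SDS buffer with protease inhibitors, 20–30 μg protein run on 12% SDS-PAGE, transferred to PVDF, probed overnight at 4 °C with anti-cyclinB1 and anti-cdc2. β-actin served as loading control. Values are mean ± SD.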

HeLa [10] = experiment: Cell cycle arrest in human HeLa cells assessed as accumulation at S phase at 5 uM after 24 hrs by propidium iodide staining based FACS analysis (reference value: 24.72%); type: functional
[11] = target: T3, Aurora kinase A (Homo sapiens) (UniProt O14965); experiment: Inhibition of Aurora A phosphorylation at Thr288 residue in human HeLa cells after 6 hrs by Western blot method; type: cell-based; method in brief: as §4
T3 sequence (whole entry): T1 sequence (O14965 whole entry)

Aurora kinase B [12] = target: T2, Aurora kinase B; experiment: Inhibition of Aurora B (unknown origin) using kemptide as substrate after 30 mins by kinase-Glo luminescence method; method in brief: as §2
[13] = target: T3, Aurora kinase A (Homo sapiens); experiment: Inhibition of Aurora A phosphorylation at Thr288 residue in human HeLa cells at 5 uM after 6 hrs by Western blot method; type: cell-based; method in brief: as §4
HeLa [14] = experiment: Cell cycle arrest in human HeLa cells assessed as accumulation at G2/M phase at 5 uM after 24 hrs by propidium iodide staining based FACS analysis (reference value: 9.63%); type: functional
HeLa [15] = experiment: Cell cycle arrest in human HeLa cells assessed as accumulation at G1 phase at 0.5 uM after 24 hrs by propidium iodide staining based FACS analysis (reference value: 65.66%); type: functional; method in brief: as §3
HeLa [16] = experiment: Downregulation of Cyclin-B1 protein level in human HeLa cells after 24 hrs by Western blot method; type: functional, cell-based; method in brief: as §5
HeLa [17] = experiment: Cell cycle arrest in human HeLa cells assessed as accumulation at G2/M phase at 0.5 uM after 24 hrs by propidium iodide staining based FACS analysis (reference value: 9.63%); type: functional; method in brief: as §3
HeLa [18] = experiment: Cell cycle arrest in human HeLa cells assessed as accumulation at G1 phase at 2 uM after 24 hrs by propidium iodide staining based FACS analysis (reference value: 65.66%); type: functional; method in brief: as §3

SMILES	IC50 (HepG2; Homo sapiens, HepG2, 72 h) [µM]	IC50 (HeLa [1]; Homo sapiens, HeLa, 72 h) [µM]	IC50 (LoVo; Homo sapiens, LoVo, 72 h) [µM]	IC50 (A549; Homo sapiens, A549, 72 h) [µM]	IC50 (HCT-116; Homo sapiens, HCT-116, 72 h) [µM]	also measured
Cn1cc(-c2nn(Cc3ccc(C(=O)N4CCOCC4)cc3)c(=O)c3ccccc23)cn1	> 100	> 100	52.3	73.3	> 100	–
Cc1noc(C)c1-c1nn(Cc2ccc(C(=O)NC3CCCCC3)cc2)c(=O)c2ccccc12	> 100	> 100	82.2	> 100	> 100	–
Cn1cc(-c2nn(Cc3ccc(C(=O)NC4CCCCC4)cc3)c(=O)c3ccccc23)cn1	4.6	2.2	2.6	3.3	3.8	IC50 (Aurora kinase A): 0.118 µM; Activity (HeLa [2]): 81.19%; Activity (HeLa [3]): 7.34%; Activity (HeLa [4]): 30.47%; Activity (HeLa [5]): 12.83%; inhibition (Aurora kinase B [6]): Active; Activity (HeLa [7]): Dose-dependent effect; inhibition (Aurora kinase B [8]): Dose-dependent effect; Activity (HeLa [9]): Dose-dependent effect; Activity (HeLa [10]): 5.48%; inhibition [11]: Dose-dependent effect; IC50 (Aurora kinase B [12]): 0.08 µM; inhibition [13]: Active; Activity (HeLa [14]): 87.17%; Activity (HeLa [15]): 34.87%; Activity (HeLa [16]): Dose-dependent effect; Activity (HeLa [17]): 34.66%; Activity (HeLa [18]): 5.98%
Cc1noc(C)c1-c1nn(Cc2ccc(C(=O)N3CCOCC3)cc2)c(=O)c2ccccc12	> 100	> 100	84.4	> 100	> 100	–
Cc1noc(C)c1-c1nn(Cc2ccc(C(=O)NC3CCCC3)cc2)c(=O)c2ccccc12	> 100	> 100	> 100	> 100	> 100	–
O=C(Nc1ccccc1Cl)c1ccc(Nc2nn(Cc3ccc(C(=O)NC4CCCCC4)cc3)c(=O)c3ccccc23)cc1	82.4	87.3	79.5	> 100	> 100	–
Cn1cc(-c2nn(Cc3ccc(C(=O)NC4CC(C)(C)N([O])C(C)(C)C4)cc3)c(=O)c3ccccc23)cn1	27.4	27.7	50.1	37.3	50.5	IC50 (Aurora kinase A): 0.168 µM; IC50 (Aurora kinase B [12]): 0.134 µM
Cc1noc(C)c1-c1nn(Cc2ccc(C(=O)NC3CC(C)(C)N([O])C(C)(C)C3)cc2)c(=O)c2ccccc12	–	–	–	–	–	IC50 (HepG2; hepg2): 85.1 µM; IC50 (HeLa [1]; hela): 83.5 µM; IC50 (LoVo; lovo): 41.2 µM; IC50 (A549; a549): 84.3 µM; IC50 (HCT-116; hct-116): 36.8 µM
Cc1noc(C)c1-c1nn(Cc2ccc(C(=O)NC3CC3)cc2)c(=O)c2ccccc12	> 100	> 100	> 100	> 100	> 100	–
Cn1cc(-c2nn(Cc3ccc(C(=O)N4CCCCC4)cc3)c(=O)c3ccccc23)cn1	73.1	65.5	77.1	67.4	73.9	–
Cn1cc(-c2nn(Cc3ccc(C(=O)NC4CC4)cc3)c(=O)c3ccccc23)cn1	> 100	40	48.2	51.2	20.1	–
O=C(NC1CCCCC1)c1ccc(Cn2nc(Nc3ccc(C(=O)N4CCOCC4)cc3)c3ccccc3c2=O)cc1	40.4	23.2	54.5	64.3	48.2	–
Cc1noc(C)c1-c1nn(Cc2ccc(C(=O)NC3CCN(C)CC3)cc2)c(=O)c2ccccc12	> 100	> 100	> 100	> 100	84.9	–
Cn1cc(Nc2nn(Cc3ccc(C(=O)NC4CCCCC4)cc3)c(=O)c3ccccc23)cn1	8.3	3.2	5.3	6.8	5.4	IC50 (Aurora kinase A): 0.145 µM; IC50 (Aurora kinase B [12]): 0.132 µM
Cn1cc(-c2nn(Cc3ccc(C(=O)NC4CCCC4)cc3)c(=O)c3ccccc23)cn1	84.3	16.7	23.7	32.3	14.3	IC50 (Aurora kinase A): 0.583 µM; IC50 (Aurora kinase B [12]): 0.265 µM
Cc1noc(C)c1-c1nn(Cc2ccc(C(=O)N3CCCCC3)cc2)c(=O)c2ccccc12	97.3	> 100	> 100	86.2	> 100	–
CN1CCC(NC(=O)c2ccc(Cn3nc(-c4cnn(C)c4)c4ccccc4c3=O)cc2)CC1	47.3	28.5	83.3	54.3	69.5	IC50 (Aurora kinase A): 0.183 µM; IC50 (Aurora kinase B [12]): 0.105 µM
Cc1cc(Nc2nn(Cc3ccccc3)c(=O)c3ccccc23)n[nH]1	11.3	6.3	22.2	42.6	22.7	–
